SUMO1 PPI mod = alters human SUMO1 binding to SIM partners; P63165; 360,000 tested, 0.33% active; SUMO1 binding to a labelled peptide, TR-FRET, 1 h; inhibition, % at 20 µM; in the data active = inhibition above about 37%
Target sequence (P63165 whole entry, looked up): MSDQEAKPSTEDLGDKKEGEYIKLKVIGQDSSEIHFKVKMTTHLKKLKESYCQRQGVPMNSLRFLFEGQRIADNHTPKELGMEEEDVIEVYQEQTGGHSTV
DNMT1 inh = inhibitors of human DNMT1 | 360,000 tested, 0.83% active | DNMT1 molecular beacon, Hinp1I cleavage, fluorescence | P26358 | inhibition (reported as % activation of signal), % at 10 µM; in the data active = inhibition above about 50%
Scp1 inh = Scp-1 (human) phosphatase inhibition | Q9GZU7 | Recombinant Scp1, phosphopeptide, malachite green phosphate absorbance | inhibition, % at 20 µM | 340,000 tested, 0.88% active;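 active = inhibition above about 50% at 20 µM, limit read from the data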
Target sequence (Q9GZU7 76-261 limits assumed): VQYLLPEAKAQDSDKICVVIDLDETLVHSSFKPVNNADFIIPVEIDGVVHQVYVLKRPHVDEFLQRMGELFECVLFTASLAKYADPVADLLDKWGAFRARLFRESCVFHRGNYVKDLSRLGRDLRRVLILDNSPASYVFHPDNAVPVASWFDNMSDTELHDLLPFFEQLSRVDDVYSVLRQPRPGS
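Assay system: SCP-1 catalytic fragment, aa 76-261 | Buffer or medium: Tris acetate buffer pH 5.5 with MgCl2 and Tween-20 | Compound: One concentration, 20 µM, with 1.0% DMSO | Also added: Phospho 17-mer peptide substrate | Signal: Absorbance at 630 nm | Incubation: 45 min enzyme reaction at room temperature | Measure: % inhibition of SCP-1 phosphate liberation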
STEP inh = STEP (human) phosphatase inhibition | P54829 | recombinant STEP, OMFP fluorogenic substrate, fluorescence | inhibition, % at 20 µM | 360,000 tested, 0.25% active | AID 588621;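 active = inhibition at 20 µM, scaled per plate between control wells, above about 37%, limit read from the data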
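Measure: Control-normalized % inhibition with plate pattern correction | Test system: STEP phosphatase, cell-free reaction | Medium: pH 6.0 Bis-Tris with DTT and Tween 20 | Technique: Fluorescence, 480/540 nm | Times: Reaction 20 min, ambient temperature | Doses: Single compound dose of 20 µM, 1% DMSO final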
LMPTP block = blocks human LMPTP phosphatase; AID 651560; recombinant LMPTP-A, OMFP fluorogenic substrate, fluorescence intensity; 360,000 tested, 0.22% active; inhibition, % at 20 µM; P24666;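 active = compounds that cut the enzyme signal by at least half of the control window in the single-dose screen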
Target sequence (P24666 whole entry, looked up): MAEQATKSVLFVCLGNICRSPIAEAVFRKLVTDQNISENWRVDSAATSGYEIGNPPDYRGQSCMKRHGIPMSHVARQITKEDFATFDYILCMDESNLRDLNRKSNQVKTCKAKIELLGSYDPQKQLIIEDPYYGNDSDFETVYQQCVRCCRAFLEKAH
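Assay system: LMPTP-A enzyme. Input: 0.625 nM LMPTP-A final. Probe or stimulus: 400 µM OMFP. Compound dosing: single 20 µM dose. Schedule: 50 min dark incubation at room temperature. Detection: fluorescence intensity of OMFP turnover product. Read-out: percent inhibition versus substrate-only and uninhibited controls. Benchmarks: no-enzyme low control, uninhibited high control.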
DNMT1 inh conf = DNMT1 inhibition confirmation, single concentration; shares compounds with DNMT1 inh; DNMT1 molecular beacon HinP1I cleavage, fluorescence; inhibition, % at 10 µM; 2,300 tested, 8% active; AID 602385;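 active = average inhibition of at least 30% in the single-concentration confirmation test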
Beacon interf = shows spectral interference in the DNMT1 beacon assay | shares compounds with DNMT1 inh | DNMT1 molecular beacon spectral interference counterscreen, fluorescence 485/520 | activation (fluorescence interference), % at 10 µM | 2,300 tested, 1% active | AID 602387;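 active = activation of at least 30% at 10 µM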;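 also: DNMT1 catalytic domain with a HinP1I cleavage step and a FAM/dabcyl DNA beacon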
STEP inh conf = STEP (human) phosphatase inhibition, single concentration confirmation | inhibition, % at 20 µM | shares compounds with STEP inh | 520 tested, 32% active | AID 623866 | recombinant STEP, OMFP fluorogenic substrate, fluorescence; call rule not given here
Hits are given with their value; 0 = inactive; - = not tested or not shown. An excerpt weighted towards active compounds, which were near 1.7% of everything screened.

SMILES	SUMO1 PPI mod	DNMT1 inh	Scp1 inh	STEP inh	LMPTP block	STEP inh conf	others
CCOc1cc(/C=C(\C#N)C(=O)Nc2ccccc2C(=O)O)ccc1OC(=O)c1ccc(C)cc1	0	0	0	58	0	0
O=C(O)Cc1ccccc1C(=O)O	0	0	0	0	0	-
CN1CCN(C(=S)c2ccc([N+](=O)[O-])cc2)CC1	0	0	0	80.5	0	0
Cc1cc(C)c(NC(=O)COC(=O)c2cccc3c2C(=O)c2ccccc2C3=O)c(C)c1	0	0	0	0	0	-
CCOc1ccccc1-n1nnnc1SCC(=O)NC(=O)Cc1ccccc1	0	0	0	0	0	-
Cc1cccc(C(=O)Nc2ccc(N3CCN(c4ccc(C(F)(F)F)cn4)CC3)nc2)c1	0	70.3	0	76.6	0	0	DNMT1 inh conf=0;Beacon interf=0
N/C(=N\OC(=O)c1cccc(F)c1)c1cccc([N+](=O)[O-])c1	0	0	0	0	0	-
O=C(Nc1ccc(Cl)cc1)c1cc(-c2cccs2)on1	0	50	0	0	0	-	DNMT1 inh conf=0;Beacon interf=0
CCc1nc2sc3ccccc3c(=O)c2c(=O)n1Cc1ccco1	0	88	0	0	58	-	DNMT1 inh conf=0;Beacon interf=0
O=C(NC1CCCCCC1)C(=S)NC1CCCCC1	0	0	0	57.4	0	31.0
CCNc1nc(NC(N)=S)nc(NC(C)(C)C)n1	0	0	0	36.6	0	0
COc1cccc(C(=O)/C=C/Nc2ccc(S(=O)(=O)Nc3onc(C)c3C)cc2)c1	0	0	0	43	0	0
O=c1c2ccccc2oc2cc(-c3ccc(CN4CCOCC4)cc3)ccc12	0	0	0	0	0	-
O=C(Nc1ccc(S(=O)(=O)NC2=NCCCCC2)cc1)C1COc2ccccc2O1 (centres undefined)	0	0	0	0	0	-
Nc1c(C(=O)c2ccc(Br)cc2)oc2ccccc12	0	0	0	42.9	0	0
O=C(COC(=O)CSc1ccc([N+](=O)[O-])cc1)NCc1ccco1	0	0	0	0	0	-
Cn1c(=O)[nH]c(=O)c2c1nc(SCCN1CCCCC1)n2CCCc1ccccc1	0	0	0	80.2	0	45.6
CN1CCN(C2=NC(=O)/C(=C/c3ccccc3OS(=O)(=O)c3ccccc3)S2)CC1	0	0	0	47	0	0
O=C(Nc1ccccc1-c1nc2ccccc2s1)C1=COCCO1	0	0	0	58	51	0
Cc1cccc(S(=O)(=O)N[C@@H]2CC[C@@H](CCNS(=O)(=O)c3ccccc3F)O[C@@H]2CO)c1	0	-	-	-	0	-
O=C1OC(c2ccc3ccccc3c2O)(c2ccc3ccccc3c2O)c2ccccc21	0	0	0	0	0	-
CN1CCN(C(=S)c2ccc(N(C)C)cc2)CC1	0	0	0	83.4	0	0
COc1ccc(/C=N/Nc2nc(=O)[nH]nc2C)cc1[N+](=O)[O-]	0	0	0	0	0	-
CCc1ccc(NC(=O)Cc2cn(C)c3ccccc23)cc1	0	0	0	44.5	0	47.6
Cc1ccccc1-c1cnc(C(O)c2ccc(Cl)cc2)[nH]1 (centres undefined)	0	0	-	0	0	-
SMILES	SUMO1 PPI mod	DNMT1 inh	Scp1 inh	STEP inh	LMPTP block	STEP inh conf	others
Cc1nn(C)cc1/C=N/NC(=S)Nc1ccccc1	0	0	0	76	0	50
CNC(=S)Nc1ccccc1-c1ccccc1	0	0	0	41	0	0
Cc1cc2nc(-c3cccnc3SCC(=O)NCc3ccco3)[nH]c2cc1C	0	0	0	0	0	-
CC(=O)N1CCC(N(CCN2CCOCC2)C(=S)Nc2ccc(C)cc2)CC1	0	0	0	62.6	0	20.8
O=C(c1cc(Cl)nc2ccccc12)N1CCN(S(=O)(=O)c2cccc(C(F)(F)F)c2)CC1	0	0	0	0	0	-
O=C(N/N=C/C(Cl)=C/c1ccc([N+](=O)[O-])cc1)C(=O)Nc1cccc(C(=O)O)c1	0	0	0	46	0	0
S=C(NCCCN1CCOCC1)Nc1cccc(-c2nnc3n2CCCCC3)c1	0	0	0	42	0	0
O=C(O)c1cccc(S(=O)(=O)NNc2ccccc2C(F)(F)F)c1	88.5	0	0	44.4	0	0
NC(=S)N=Nc1c(O)[nH]c2ccc(F)cc12	0	0	0	0	0	-
OCCN1CCN(C(=S)c2ccc(Br)cc2)CC1	0	0	0	84	0	39
CCOc1cc(/C=C(\C#N)C(=O)Nc2cccc(C(=O)O)c2)cc(Br)c1OC(=O)c1ccc(OC)cc1	0	0	0	0	0	-
COC(=O)c1sc(NC(=O)/C=C/c2ccccc2Cl)nc1C	0	61.9	0	56.6	0	0	DNMT1 inh conf=0;Beacon interf=0
O=C(N/N=C/c1cccnc1)c1cc(-c2ccc(Br)cc2)nc2ccccc12	0	0	0	0	0	-
O=C(Nn1cnnc1)c1ccc(Br)s1	0	0	0	118.2	0	0
C=CCn1c(SCCN2CCOCC2)nc2c1c(=O)[nH]c(=O)n2C	0	0	0	0	0	-
O=C(NCc1ccc2c(c1)OCO2)c1ccccc1Cl	0	0	0	0	0	-
CC(=O)C1CCC2C3CC=C4N(C)C(=O)CCC4(C)C3CCC12C (centres undefined)	0	0	0	0	0	-
Cc1ccc(NC(=S)N(CCCN2CCOCC2)Cc2cccs2)c(C)c1	0	0	0	54.7	0	0
CCN1C(=O)[C@H]2[C@@H](c3ccc(C(F)(F)F)cc3)N[C@]3(CCCN(Cc4ccc(C)cc4)C3=O)[C@H]2C1=O	0	0	-	0	0	-
Cc1ccc(N=Cc2nc(-c3ccc(C)cc3)oc2O)cc1	0	0	0	0	0	-
CCN(C[C@H]1N[C@@](CC)(C(=O)OC)[C@H]2C(=O)N(Cc3ccccc3)C(=O)[C@@H]12)C(=O)COc1ccccc1	0	0	0	0	0	-
CCCC(NC(=O)Cc1c(C)c2c(cc(C)c3c(C)coc32)oc1=O)C(=O)O (centres undefined)	0	0	0	0	0	-
CC(C)CN(CCCNC(=O)CN1C(=O)COc2ccc(S(=O)(=O)N3CCCC3)cc21)CC(C)C	0	0	0	0	0	-
O=C(Nc1cccc(O)c1)C1CC(c2cccc(Br)c2)=NO1 (centres undefined)	0	0	0	79	0	0
CCOc1cc(C(=O)NCCC(=O)N2CCC3(CC2)NCCc2[nH]cnc23)cc(OCC)c1OCC	0	0	0	45	0	0
Cc1ccc(C(=O)Nc2ccc(C(=O)N/N=C/c3cccnc3)cc2)cc1	0	0	0	75	0	0
S=C1NC(C23CC4CC(CC(C4)C2)C3)=CC(c2ccc3c(c2)OCO3)N1 (centres undefined)	0	0	0	61.6	0	24.8
CCOc1ccc(N2C(=O)c3cccnc3C2Nc2ccc(F)cc2)cc1 (centres undefined)	0	0	0	52.2	0	0

Screening data (PubChem BioAssay)
